Compound activity deposited in PubChem BioAssay by Broad Institute.
PglD inh – inhibitors of Campylobacter jejuni PglD acetyltransferase | purified PglD enzyme, DTNB colorimetric CoA detection | inhibition, % at 12.5 µM | hit rate 0.098% among 360,000 | AID 602405; in the data active = inhibition above about 16%, passing the limit was not always enough
DENV2 CPE – inhibitors of DENV2 cytopathic effect | AID 651640 | CPE inhibition, % at 9.99 µM | DENV2-infected cells, cytopathic effect rescue, plate reader | hit rate 1.7% among 350,000; in the data active = CPE inhibition above about 20%, passing the limit was not always enough; tested in BHK-21 cells;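 also: 0% = median of neutral control wells and 100% = median of positive control wells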
E-selectin induc – E-selectin induction on HUVECs; activation, % at 7.58 µM; HUVEC E-selectin immunofluorescence imaging; normalized: neutral wells 0, TNF-alpha wells 100; hit rate 0.37% among 260,000; AID 686992; P16581;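 active = mean E-selectin-positive cell signal at least 10% of the positive control, reached in at least 60% of replicates, without over 20% cell loss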
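Test system: HUVEC | Signal: Immunofluorescence imaging | Read-out: Percent E-selectin-positive cells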
Statin myotox sup – suppressors of simvastatin-induced myotoxicity in C2C12 myotubes; ATP luminescence, 48 h; scaled: DMSO 0, geranylgeraniol control 100; rescue of ATP level, % at 7.49 µM; hit rate 0.78% among 330,000;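 active = mean ATP rescue above about 67%, or every replicate alone reaching that limit, limit read from the data, passing the limit was not always enough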;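 also: myotubes were challenged with 10 µM simvastatin during compound exposure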
FGF22 binding – binders of recombinant human FGF22 by thermal shift; Q9HCT0; activity (Tm shift, normalised), % at 9.99 µM; hit rate 1.5% among 340,000; SYPRO orange fluorescence; percent of sucrose octasulfate shift, DMSO zero;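 active = mean Tm shift, scaled 0 neutral to 100 positive control, at about 1.3% or above, every replicate too, limit read from the data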
Target sequence (Q9HCT0 whole entry, looked up): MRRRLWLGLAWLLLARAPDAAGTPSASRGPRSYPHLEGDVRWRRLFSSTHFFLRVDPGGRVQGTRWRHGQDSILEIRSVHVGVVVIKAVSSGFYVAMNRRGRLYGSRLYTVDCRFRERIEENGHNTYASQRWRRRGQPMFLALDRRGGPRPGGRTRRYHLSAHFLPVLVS
XiGFP reactiv – X-chromosome reactivation activator | XiGFP mouse fibroblasts, % GFP-positive cells imaging, 3 d; cells co-treated with 5-aza-dC sensitizer; scaled so ellipticine positive control = 100% | activation, % at 7.58 µM | hit rate 0.055% among 360,000 | AID 743238;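 active = mean normalized replicate activation at least 10% and every replicate at or above 10%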;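 also: 0% = median of on-plate neutral control wells and 100% = ellipticine 6 µM median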
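assay system = SV40-immortalized XiGFP fibroblast cells, line 68-5-11 | buffer or medium = DMEM plus 5-aza-dC sensitizer | doses = single-point pinned compound dosing | times = 3-day compound exposure, then 15 min fixation at room temperature | benchmarks = positive control ellipticine, 6 µM final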
* hit, by the source's call; ? = inconclusive; / = no result given; ! = not active in a repeat. Sampled rows, rich in hits. Any-hit rate of the full collection: about 3.3%.

SMILES	PglD inh	DENV2 CPE	E-selectin induc	Statin myotox sup	FGF22 binding	XiGFP reactiv
NNC(=O)c1sc(-c2ccccc2)cc1N	/	10	/	/	44*	?
COc1cccc(N)c1	/	171*	/	/	0	/
O=C(/C=C/NNC(=O)c1ccc(Cl)cc1)c1ccccc1	/	1	/	/	44*	0
CCC[n+]1c(C)sc2c(OC)ccc(OC)c21	-4	-1	0	2	43*	0
CCOc1ccccc1NC(=O)c1c(NC(=O)CCC(=O)O)sc2c1CCCCC2	/	1	/	/	0	0
Cc1ccc(-c2cnc3c(c2)C(=O)N([C@@H](C)CO)C[C@@H](C)[C@H](CN(C)C(=O)Cc2ccccc2)O3)cc1	2	-6	0	51	0	1
Cc1ncc(CN2CCN(CCc3ccccc3)C(CCO)C2)s1 (stereo not given)	5	2	/	8	43	0
CCOC(=O)[C@@H]1[C@H]2COc3ccc(Br)cc3[C@@H]2N2C(=O)N(c3cccc(F)c3)C(=O)[C@@]12C	3	93*	/	7	0	0
COc1ccc(-n2cnc3cc(C(=O)NCCN4CCOCC4)ccc32)cc1	/	4	/	/	44*	0
COc1cccc(-c2ccc3c(c2)[C@H]2[C@H](CCN2S(=O)(=O)c2cn(C)cn2)[C@@H](CO)N3)c1	8	98*	1	7	0	0
OC(CCN1CCC2(CC1)OCCO2)C(F)(F)F (stereo not given)	/	4	/	/	43*	0
C[C@@H]1CN([C@H](C)CO)C(=O)c2cccc(NS(=O)(=O)c3ccccc3)c2O[C@@H]1CN(C)C(=O)Nc1ccccc1	1	2	/	28	0	-1
COc1ccc(NC(=O)Nc2ccc3c(c2)CC(=O)N([C@@H](C)CO)C[C@@H](C)[C@H](CN(C)S(=O)(=O)c2cn(C)cn2)O3)cc1	-1	-10	/	-34	0	0
C[C@H](CO)N1C[C@H](C)[C@H](CN(C)Cc2ccc(-c3ccccc3)cc2)OCc2cn(nn2)CCCC1=O	/	/	0	16	/	0
CO[C@H]1CN(C)C(=O)c2ccc(NS(=O)(=O)c3ccccc3C)cc2OC[C@@H](C)N(S(C)(=O)=O)C[C@@H]1C	5	-5	0	3	0	0
CO[C@@H]1CN(C)C(=O)c2cc(NS(=O)(=O)CC(F)(F)F)ccc2OC[C@@H](C)N(Cc2nccs2)C[C@H]1C	/	/	0	0	/	0
COc1ccc(NC(=O)N(C)C[C@@H]2OCCCC[C@@H](C)Oc3ccc(NC(=O)Nc4cccc5ccccc45)cc3C(=O)N([C@@H](C)CO)C[C@@H]2C)cc1	-2	-1	0	/	0	-1
C[C@@H]1CN([C@@H](C)CO)C(=O)c2cc(C#CC(C)(C)O)cnc2O[C@@H]1CN(C)Cc1cccc(F)c1	/	/	-1	-2	/	0
Cc1ccc(C(NC(=O)NN2CCN(C)CC2)C(Cl)Cl)cc1F (stereo not given)	0	-8	/	-3	0	0
Cc1ccc(S(=O)(=O)Nc2ccc3c(c2)CC(=O)N([C@H](C)CO)C[C@@H](C)[C@@H](CN(C)C(=O)Nc2cccc4ccccc24)O3)cc1	-2	17	0	39	0	0
COc1cccc(C(O)c2nc(-c3ccc(N(C)C)cc3)cs2)c1 (stereo not given)	-1	-11	/	10	0	0
C[C@H](NC(=O)[C@H]1[C@H](CO)[C@H]2Cn3c(cccc3=O)[C@@H]1N2Cc1cccnc1)c1ccccc1	-3	81*	1	7	0	0
CCOc1ccccc1N(CC(=O)Nc1ccc(OC)cc1)S(=O)(=O)c1ccccc1	-1	28*	0	21	0	0
O=C1CCCC/C1=C\Nc1ccc(Cl)cn1	6	/	/	26	/	/
CCCC(=O)Nc1ccc2c(c1)C(=O)N(C)C[C@H](OC)[C@@H](C)CN(C(=O)CC)[C@H](C)CO2	/	/	0	-5	/	0
SMILES	PglD inh	DENV2 CPE	E-selectin induc	Statin myotox sup	FGF22 binding	XiGFP reactiv
COc1ccc(CN(C(=O)c2ccc(C)cc2)c2cccc(N)c2)cc1	-1	38*	0	-2	0	0
O=C(/C=C/NNC(=O)c1ccccc1)c1ccc(Br)cc1	2	/	/	0	/	/
COc1ccc(C#Cc2ccc3c(c2)O[C@H](CN(C)C(=O)Nc2cccc(OC)c2)[C@H](C)CN([C@H](C)CO)S3(=O)=O)cc1	1	-7	0	92*	0	-1
C[C@@H]1CN([C@H](C)CO)C(=O)c2cc(Br)cnc2O[C@H]1CN(C)S(=O)(=O)c1ccccc1	8	-9	0	-10	0	-1
C=CCOc1ccccc1CN1CCC(Cc2ccccc2)CC1	0	24*	0	-16	0	0
Cc1cccc(OCC(=O)NNC(=O)C2CCCCC2C(=O)O)c1 (stereo not given)	1	22*	1	5	0	0
C[C@H]1CN([C@@H](C)CO)C(=O)c2cc(C#Cc3ccccc3F)cnc2O[C@H]1CN(C)C(=O)c1ccc2c(c1)OCO2	1	?	-1	-13	0	2
CCCCOc1ccc(CSCCN=C(N)N)cc1	/	/	1	/	43*	0
Cc1ccc(S(=O)(=O)Nc2ccc3c(c2)CC(=O)N([C@@H](C)CO)C[C@H](C)[C@@H](CN(C)C(=O)Nc2cccc4ccccc24)O3)cc1	2	33*	0	18	0	0
CC(C)OC(=O)c1cc(C(=O)c2cc(Br)ccc2O)coc1=N	3	-3	0	14	/	0
C[C@H](NC(=O)C1CCN(S(=O)(=O)c2ccccc2)CC1)C(=O)NCc1cccnc1	0	37*	0	7	0	0
CCCC(=O)Nc1ccc2c(c1)OC[C@@H](C)N(C(=O)c1ccccc1F)C[C@H](C)[C@H](OC)CN(C)C2=O	/	/	0	-24	/	0
C[C@H]1CN([C@@H](C)CO)C(=O)c2cc(NC(=O)Nc3ccc(F)cc3)ccc2O[C@@H]1CN(C)C	-1	26*	1	-5	0	0
COc1cccc(-c2ccc([C@@H]3[C@@H](CO)N4CCCCN(C(=O)c5ccc(F)cc5)C[C@H]34)cc2)c1	-1	43*	0	20	0	0
CCOc1ccccc1CN1CCN(Cc2ccc(C)o2)C(CCO)C1 (stereo not given)	/	-7	/	/	43*	0
COc1ccc(CN(C)C[C@H]2Oc3ccc(NC(=O)Nc4ccc5c(c4)OCO5)cc3C(=O)N([C@@H](C)CO)C[C@H]2C)cc1	7	0	0	-16	0	0
CC(C)NC(=O)N(C)C[C@@H]1Oc2ccc(NC(=O)Cn3cnnn3)cc2C(=O)N([C@H](C)CO)C[C@H]1C	/	/	59*	/	/	0
C[C@H](CO)N1C[C@H](C)[C@@H](CN(C)C(=O)Nc2ccc(F)cc2)Oc2ccc(NS(=O)(=O)c3cn(C)cn3)cc2CC1=O	0	?	0	-9	0	0
